Residues, ends and D or L forms follow the SMILES beside them. *: point of attachment. Cbz = O=C(OCc1ccccc1)*
Legend:
DLD-1 cells = assay: Pan-RAS siRNA knockdown and viability; format: cell-based, human; conditions: si-panRAS vs non-targeting siRNA, 24 h, CellTiter-Glo
In short: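 DLD-1 cells reverse-transfected in 6-well plates with siRNA pools against HRAS, KRAS and NRAS, or a non-targeting pool. Cells then re-suspended in serum-free RPMI and seeded at 10,000 cells/well in 384-well plates overnight. Dilution series added from 10× stocks in serum-free Opti-mem; 24 h incubation; viability by CellTiter-Glo.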

[1] = tested on: BRAF^V600E-CAAX-expressing MEF cells; assay: Viability assay in mouse embryo fibroblasts; format: cell-based; conditions: compared with Kras^lox/lox MEFs

SMILES	effect of combined HRAS, NRAS and KRAS knockdown on compound lethality (DLD-1 cells)	sensitivity of BRAF^V600E-CAAX-expressing cells [1]
CC(C)C[C@@H](C=O)NC(=O)[C@H](CC(C)C)NC(=O)[C@H](CC(C)C)NC(=O)OCc1ccccc1 [MG132, reference compound] (Cbz-Leu-Leu-Leu-aldehyde)	did not sensitize	
CCCS(=O)(=O)Nc1ccc(F)c(C(=O)c2c[nH]c3ncc(-c4ccc(Cl)cc4)cc23)c1F [vemurafenib, reference compound]		more sensitive

— PMC5362268 (Cell, 2017)
